According to ChEMBL document CHEMBL4610116, “Salicylanilide Analog Minimizes Relapse of Clostridioides difficile Infection in Mice” (J Med Chem, 2020):
Calls of active or inactive are those of the source. The calls are words filed in the database; no cut-off is given here.

Key:
Clostridioides difficile [1] = assay: (§1) Suppression of relapse of Clostridioides difficile 630 infection in cefoperazone-treated C57BL/6J mouse model of recurrent Clostridioides difficile 630 infection assessed as reduction in microbial load (total vegetative cells plus spores) at 5 mg/kg, po for 5 days from day 4 to 9 after infection with spores; format: functional, organism-based
Summary of the method: (§2)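 Five-week-old C57BL/6J mice of both sexes given cefoperazone 0.5 mg/ml in drinking water for 5 days, then a 2-day washout. Oral challenge with C. difficile 630 spores on day 0. Oral gavage in 2-(hydroxypropyl)-cyclodextrin vehicle on days 4–9; n = 6 per group. Body weight recorded daily. Feces or cecal contents suspended 1:10 in PBS, serially diluted and plated on TCCFA, incubated anaerobically at 37°C for 24 h; results as CFU/g.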

[2] = Clearance in non-antibioticc-treated C57Bl/6J mouse at 0.3 mg/kg, iv and measured after 5 mins to 24 hrs by LC/MS-SRM analysis; format: ADME, organism-based; conditions: in vivo
Summary of the method: (§3)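 Non-antibiotic-treated C57Bl/6J mice given a single i.v. dose of 0.3 mg/kg; n = 3 per time point. Bled at 5, 10, 30 min and 1, 2, 4, 8, 24 h. Plasma mixed with 2 volumes acetonitrile containing internal standard, centrifuged, supernatant quantified by LC/MS-SRM.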

[3] = Effect on gut microbiota in cefoperazone-treated C57BL/6J mouse model of recurrent Clostridioides difficile 630 infection assessed as increase in abundance of Lachnospiraceae at 5 mg/kg, po for 5 days from day 4 to 9 after infection with spores measured on day day 14 by 16S rRNA Illumina sequencing analysis; format: ADME, organism-based; conditions: in vivo, 120 h
Summary of the method: (§4)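 Recurrent CDI model in cefoperazone-treated C57BL/6J mice challenged with strain 630 and gavaged on days 4–9 (n = 6 per group). Cecal tissue snips collected at necropsy underwent 16S rRNA gene community sequencing on Illumina MiSeq.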

Clostridioides difficile [4] = assay: as §1, with “group-Proteobacteria level” for “microbial load (total vegetative cells plus spores)”, “spores measured on day day 14” for “spores”; format: functional, organism-based; summary of the method: as §4
[5] = Ratio of Cmin in cecum of cefoperazone-treated C57Bl/6J mouse at 1 mg/kg, po dosed each day for 5 days and measured over 24 hrs post last dose by LC/MS-SRM analysis to MIC for antimicrobial activity against Clostridioides difficile CD10463 incubated for 20 to 24 hrs by broth microdilution method; format: ADME, organism-based; conditions: in vivo
Clostridioides difficile [6] = assay: as §1, with “spores) in cecal content” for “spores)”, “spores measured on day day 14” for “spores”; format: functional, organism-based; summary of the method: as §2
Clostridioides difficile [7] = assay: as §1, with “with spores measured on day 9” for “with spores”; format: functional, organism-based; summary of the method: as §2
[8] = Cytotoxicity in HEK293T/17 cells assessed as reduction in cell viability incubated for 16 hrs by MTS assay; format: cell-based; conditions: human
Summary of the method: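 HEK 293T/17 cells seeded at 2 × 10⁴ per well in DMEM and allowed to adhere 24 h at 37°C, 5% CO₂. Exposed to 0.020–40 µM compound in DMEM for 16 h, then MTS read-out after 1 h at 37°C. Normalized to untreated cells and to 0.2 mM digitonin; duplicates.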

[9] = MRT in cefoperazone-treated C57Bl/6J mouse at 1 mg/kg, po dosed each day for 5 days by LC/MS-SRM analysis; format: ADME, organism-based; conditions: in vivo
Summary of the method: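 C57Bl/6J mice pre-treated with cefoperazone 0.5 mg/mL in drinking water for 10 days, then a 2-day washout. Oral dose of 1 mg/kg given daily for 5 days. Bled at 5, 10, 30 min and 1, 2, 4, 10, 24 h after dosing on the first and final days; n = 3 per time point. Plasma mixed with 2 volumes acetonitrile containing internal standard, centrifuged, supernatant analysed by LC/MS-SRM.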

[10] = Oral bioavailability in cefoperazone-treated C57Bl/6J mouse at 1 mg/kg dosed each day for 5 days by LC/MS-SRM analysis; format: ADME, organism-based; conditions: in vivo
[11] = Instantaneous volume of distribution in non-antibioticc-treated C57Bl/6J mouse at 0.3 mg/kg, iv and measured after 5 mins to 24 hrs by LC/MS-SRM analysis; format: ADME, organism-based; conditions: in vivo; summary of the method: as §3

O=C(Nc1cc(C(F)(F)F)c(Oc2ccc(Cl)cc2)c(C(F)(F)F)c1)c1cc(Cl)cc(Cl)c1O
Activity (Clostridioides difficile [1]): Active
clearance [2]: 1 mL/min/kg
Activity [3]: Non-Toxic
Activity (Clostridioides difficile [4]): Active
Ratio [5]: 100
Activity (Clostridioides difficile [6]): Active
Activity (Clostridioides difficile [7]): Active
Activity [8]: > 2.5 µM
MRT [9]: 9.7 h
bioavailability [10]: 76%
Vc [11]: 8.5 mL
